A value given as a limit tells only on which side of the number the result lay.

The test system of one test is Saccharomyces cerevisiae. In words: Growth inhibition of SOD2-deficient Saccharomyces cerevisiae YHR008C mutant at 20 ug/disc 24 to 48 hrs by agar diffusion assay. It is filed as functional. As to conditions: read-out: DIZ. The essentials: (§1)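 S. cerevisiae deletion mutants or wild type grown on YPD, seeded into liquid agar medium at an optical density of 0.1. 6 mm paper discs soaked with methanolic compound solution were placed on the plates and incubated at 30 °C. Growth was checked after 1 and 2 days, and the inhibition zone diameter was recorded in mm.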
On the technique in general: A growth-free zone around the sample is the usual read-out of agar diffusion tests.
Take `CC1=C(SCCC(=O)OC(C[Se]c2ccccc2)C(=O)NC(C)(C)C)C(=O)c2ccccc2C1=O` (stereo not given): the zone of inhibition at 20 µg/disc stood at 12 mm.

The next test relates to Saccharomyces cerevisiae. In words: Growth inhibition of GSH2-deficient Saccharomyces cerevisiae YOL049W mutant at 20 ug/disc after 24 to 48 hrs by agar diffusion assay. It is filed as functional. The conditions noted are these: read-out: DIZ. In short, it runs like this:
as §1
As to `CC1=C(SCCC(=O)OC(C[Se]c2ccccc2)C(=O)NC(C)(C)C)C(=O)c2ccccc2C1=O` (stereo not given), the zone of inhibition at 20 µg/disc stood at 9 mm.

Another test has as its system Saccharomyces cerevisiae. In words: Growth inhibition of WSC4-deficient Saccharomyces cerevisiae YHL028W mutant at 20 ug/disc 24 to 48 hrs by agar diffusion assay. The class given is functional. As to conditions: read-out: DIZ. In short, it runs like this: as §1
For the compound `CC1=C(SCCC(=O)OC(C[Se]c2ccccc2)C(=O)NC(C)(C)C)C(=O)c2ccccc2C1=O` (stereo not given), the zone of inhibition at 20 µg/disc came to 11 mm.

The subject of another test is MCF7. In words: Cytotoxicity against human MCF7 cells after 24 hrs by MTT assay. It is filed as functional, cell-based. As to conditions: MCF7, 24 h. The essentials:
(§2)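 MTT assay. Cells were seeded at 50,000 cells/mL in medium with 10% fetal calf serum and grown for two days at 37 °C, 10% CO2. Serial dilutions of compound were then added for 24 h. MTT was added (final 0.5 mg/mL) for 2 h, and the formazan was pelleted, washed, dissolved in isopropanol with 0.4% HCl and read at 590 nm. IC50 is the concentration giving 50% of untreated-control absorbance, taken from dose-response curves; mean of two parallel experiments.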
In general terms: Formazan colour is commonly taken as a measure of viable cells.
Regarding `CC(C)(C)NC(=O)COC(=O)c1ccc(-c2c3nc(c(-c4ccccc4)c4ccc([nH]4)c(-c4ccccc4)c4nc(c(-c5ccccc5)c5ccc2[nH]5)C=C4)C=C3)cc1`, the IC50 was more than 100 µM.
On the same count and under the same terms, for `CC(C)(C)NC(=O)C(C[Se]c1ccccc1)OC(=O)c1ccc(-c2c3nc(c(-c4ccccc4)c4ccc([nH]4)c(-c4ccccc4)c4nc(c(-c5ccccc5)c5ccc2[nH]5)C=C4)C=C3)cc1` (stereo not given) the value was more than 100 µM; for `CC1=C(SCCC(=O)OC(C[Se]C2=C(C)C(=O)c3ccccc3C2=O)C(=O)NC(C)(C)C)C(=O)c2ccccc2C1=O` (stereo not given), 3 µM; for `CC1=C([Se]CC(OC(=O)c2ccc(-c3c4nc(c(-c5ccccc5)c5ccc([nH]5)c(-c5ccccc5)c5nc(c(-c6ccccc6)c6ccc3[nH]6)C=C5)C=C4)cc2)C(=O)NC(C)(C)C)C(=O)c2ccccc2C1=O` (stereo not given), more than 100 µM.
For `CC1=C(SCCC(=O)OC(C[Se]c2ccccc2)C(=O)NC(C)(C)C)C(=O)c2ccccc2C1=O` (stereo not given), the IC50 came to 14 µM.

Another test deals with Saccharomyces cerevisiae. In words: Growth inhibition of POS5-deficient Saccharomyces cerevisiae YPL188W mutant at 20 ug/disc after 24 to 48 hrs by agar diffusion assay. It is filed as functional. As to conditions: read-out: DIZ. In short, it runs like this: as §1
Take `CC1=C(SCCC(=O)OC(C[Se]c2ccccc2)C(=O)NC(C)(C)C)C(=O)c2ccccc2C1=O` (stereo not given): the zone of inhibition at 20 µg/disc amounted to 9 mm.

The test system of another test is A-431. In words: Cytotoxicity against human A431 cells after 24 hrs by MTT assay. It is filed as functional, cell-based. The conditions noted are these: A-431, 24 h. The essentials:
as §2
`CC(C)(C)NC(=O)COC(=O)c1ccc(-c2c3nc(c(-c4ccccc4)c4ccc([nH]4)c(-c4ccccc4)c4nc(c(-c5ccccc5)c5ccc2[nH]5)C=C4)C=C3)cc1` yielded an IC50 of more than 100 µM.
The compound `CC(C)(C)NC(=O)C(C[Se]c1ccccc1)OC(=O)c1ccc(-c2c3nc(c(-c4ccccc4)c4ccc([nH]4)c(-c4ccccc4)c4nc(c(-c5ccccc5)c5ccc2[nH]5)C=C4)C=C3)cc1` (stereo not given) came in with an IC50 of more than 100 µM.
In the case of `CC1=C(SCCC(=O)OC(C[Se]C2=C(C)C(=O)c3ccccc3C2=O)C(=O)NC(C)(C)C)C(=O)c2ccccc2C1=O` (stereo not given), the IC50 worked out at 1 µM.
With `CC1=C([Se]CC(OC(=O)c2ccc(-c3c4nc(c(-c5ccccc5)c5ccc([nH]5)c(-c5ccccc5)c5nc(c(-c6ccccc6)c6ccc3[nH]6)C=C5)C=C4)cc2)C(=O)NC(C)(C)C)C(=O)c2ccccc2C1=O` (stereo not given), the IC50 was more than 100 µM.
In turn, `CC1=C(SCCC(=O)OC(C[Se]c2ccccc2)C(=O)NC(C)(C)C)C(=O)c2ccccc2C1=O` (stereo not given) had an IC50 of 7 µM.

For a further test, the system named is Saccharomyces cerevisiae. Kind of test: Growth inhibition of COX17-deficient Saccharomyces cerevisiae YLL009C mutant at 20 ug/disc after 24 to 48 hrs by agar diffusion assay. It is filed as functional. As to conditions: read-out: DIZ. In short, it runs like this:
as §1
In the case of `CC1=C(SCCC(=O)OC(C[Se]c2ccccc2)C(=O)NC(C)(C)C)C(=O)c2ccccc2C1=O` (stereo not given), the zone of inhibition at 20 µg/disc was 0 mm.

Another test deals with Saccharomyces cerevisiae. Kind of test: Growth inhibition of RCK1-deficient Saccharomyces cerevisiae YGL158W mutant at 20 ug/disc after 24 to 48 hrs by agar diffusion assay. As to conditions: read-out: DIZ. The class given is functional. The essentials:
as §1
Take `CC1=C(SCCC(=O)OC(C[Se]c2ccccc2)C(=O)NC(C)(C)C)C(=O)c2ccccc2C1=O` (stereo not given): the zone of inhibition at 20 µg/disc was found to be 9 mm.

The subject of a further test is Saccharomyces cerevisiae. Kind of test: Growth inhibition of GTT2-deficient Saccharomyces cerevisiae YLL060C mutant at 20 ug/disc after 24 to 48 hrs by agar diffusion assay. It is filed as functional. The conditions noted are these: read-out: DIZ. The essentials: as §1
As for `CC1=C(SCCC(=O)OC(C[Se]c2ccccc2)C(=O)NC(C)(C)C)C(=O)c2ccccc2C1=O` (stereo not given), the zone of inhibition at 20 µg/disc was 12 mm.

The subject of another test is Saccharomyces cerevisiae. Kind of test: Growth inhibition of UFD2-deficient Saccharomyces cerevisiae YDL190C mutant at 20 ug/disc after 24 to 48 hrs by agar diffusion assay. It is filed as functional. The conditions noted are these: read-out: DIZ. The essentials: as §1
On to `CC1=C(SCCC(=O)OC(C[Se]c2ccccc2)C(=O)NC(C)(C)C)C(=O)c2ccccc2C1=O` (stereo not given), for which the zone of inhibition at 20 µg/disc is 0 mm.

System in a further test: not listed separately
Kind of test: Cytotoxicity against human PHF cells after 24 hrs by MTT assay. The class given is cell-based.
Conditions: not given
The essentials: as §2
In the case of `CC(C)(C)NC(=O)COC(=O)c1ccc(-c2c3nc(c(-c4ccccc4)c4ccc([nH]4)c(-c4ccccc4)c4nc(c(-c5ccccc5)c5ccc2[nH]5)C=C4)C=C3)cc1`, the IC50 was more than 100 µM.
Compound `CC(C)(C)NC(=O)C(C[Se]c1ccccc1)OC(=O)c1ccc(-c2c3nc(c(-c4ccccc4)c4ccc([nH]4)c(-c4ccccc4)c4nc(c(-c5ccccc5)c5ccc2[nH]5)C=C4)C=C3)cc1` (stereo not given) yielded an IC50 of more than 100 µM.
As to `CC1=C([Se]CC(OC(=O)c2ccc(-c3c4nc(c(-c5ccccc5)c5ccc([nH]5)c(-c5ccccc5)c5nc(c(-c6ccccc6)c6ccc3[nH]6)C=C5)C=C4)cc2)C(=O)NC(C)(C)C)C(=O)c2ccccc2C1=O` (stereo not given), the IC50 is more than 100 µM.
`CC1=C(SCCC(=O)OC(C[Se]c2ccccc2)C(=O)NC(C)(C)C)C(=O)c2ccccc2C1=O` (stereo not given) showed an IC50 of 26 µM. This counts as double-digit micromolar.

In the next test the test system is Saccharomyces cerevisiae. Kind of test: Growth inhibition of wild type Saccharomyces cerevisiae BY4741 at 20 ug/disc after 24 to 48 hrs by agar diffusion assay. It is filed as functional. As to conditions: read-out: DIZ. The essentials:
as §1
For `CC1=C(SCCC(=O)OC(C[Se]c2ccccc2)C(=O)NC(C)(C)C)C(=O)c2ccccc2C1=O` (stereo not given), the zone of inhibition at 20 µg/disc came out at 0 mm.

In a further test the test system is A498. In words: Cytotoxicity against human A498 cells after 24 hrs by MTT assay. It is filed as functional, cell-based. As to conditions: A498, 24 h. In short, it runs like this: as §2
As for `CC(C)(C)NC(=O)COC(=O)c1ccc(-c2c3nc(c(-c4ccccc4)c4ccc([nH]4)c(-c4ccccc4)c4nc(c(-c5ccccc5)c5ccc2[nH]5)C=C4)C=C3)cc1`, the IC50 was more than 100 µM.
Turning to `CC(C)(C)NC(=O)C(C[Se]c1ccccc1)OC(=O)c1ccc(-c2c3nc(c(-c4ccccc4)c4ccc([nH]4)c(-c4ccccc4)c4nc(c(-c5ccccc5)c5ccc2[nH]5)C=C4)C=C3)cc1` (stereo not given), the IC50 is more than 100 µM.
Regarding `CC1=C(SCCC(=O)OC(C[Se]C2=C(C)C(=O)c3ccccc3C2=O)C(=O)NC(C)(C)C)C(=O)c2ccccc2C1=O` (stereo not given), half-maximal inhibition (IC50) was put at 3 µM. This counts as single-digit micromolar.
Still for that read-out and setting: for `CC1=C([Se]CC(OC(=O)c2ccc(-c3c4nc(c(-c5ccccc5)c5ccc([nH]5)c(-c5ccccc5)c5nc(c(-c6ccccc6)c6ccc3[nH]6)C=C5)C=C4)cc2)C(=O)NC(C)(C)C)C(=O)c2ccccc2C1=O` (stereo not given) the value was more than 100 µM; for `CC1=C(SCCC(=O)OC(C[Se]c2ccccc2)C(=O)NC(C)(C)C)C(=O)c2ccccc2C1=O` (stereo not given), more than 100 µM.

In the next test the test system is HUVEC. Kind of test: Cytotoxicity against human HUVEC cells after 24 hrs by MTT assay.
Conditions: not given
The class given is cell-based. In short, it runs like this:
as §2
As for `CC(C)(C)NC(=O)COC(=O)c1ccc(-c2c3nc(c(-c4ccccc4)c4ccc([nH]4)c(-c4ccccc4)c4nc(c(-c5ccccc5)c5ccc2[nH]5)C=C4)C=C3)cc1`, the IC50 was more than 100 µM.
In the case of `CC(C)(C)NC(=O)C(C[Se]c1ccccc1)OC(=O)c1ccc(-c2c3nc(c(-c4ccccc4)c4ccc([nH]4)c(-c4ccccc4)c4nc(c(-c5ccccc5)c5ccc2[nH]5)C=C4)C=C3)cc1` (stereo not given), the IC50 was more than 100 µM.
Still for that read-out and setting: the result for `CC1=C(SCCC(=O)OC(C[Se]C2=C(C)C(=O)c3ccccc3C2=O)C(=O)NC(C)(C)C)C(=O)c2ccccc2C1=O` (stereo not given) reads 1 µM; that for `CC1=C([Se]CC(OC(=O)c2ccc(-c3c4nc(c(-c5ccccc5)c5ccc([nH]5)c(-c5ccccc5)c5nc(c(-c6ccccc6)c6ccc3[nH]6)C=C5)C=C4)cc2)C(=O)NC(C)(C)C)C(=O)c2ccccc2C1=O` (stereo not given), more than 100 µM.
`CC1=C(SCCC(=O)OC(C[Se]c2ccccc2)C(=O)NC(C)(C)C)C(=O)c2ccccc2C1=O` (stereo not given) came in with an IC50 of 34 µM. This counts as double-digit micromolar.

For a further test, the system named is Saccharomyces cerevisiae. In words: Growth inhibition of SOD1-deficient Saccharomyces cerevisiae YJR104C mutant at 20 ug/disc after 24 to 48 hrs by agar diffusion assay. The class given is functional. The conditions noted are these: read-out: DIZ. In short, it runs like this:
as §1
Regarding `CC1=C(SCCC(=O)OC(C[Se]c2ccccc2)C(=O)NC(C)(C)C)C(=O)c2ccccc2C1=O` (stereo not given), the zone of inhibition at 20 µg/disc came out at 15 mm.

Another test concerns Saccharomyces cerevisiae. In words: Growth inhibition of PST2-deficient Saccharomyces cerevisiae YDR032C mutant at 20 ug/disc 24 to 48 hrs by agar diffusion assay. It is filed as functional. As to conditions: read-out: DIZ. In short, it runs like this: as §1
For `CC1=C(SCCC(=O)OC(C[Se]c2ccccc2)C(=O)NC(C)(C)C)C(=O)c2ccccc2C1=O` (stereo not given), the zone of inhibition at 20 µg/disc is 12 mm.

The term IC50 denotes the concentration at which inhibition is half-maximal. Low values mean greater potency, high ones weaker potency.

(Values after ChEMBL document CHEMBL2177069, “Novel peptidomimetic compounds containing redox active chalcogens and quinones as potential anticancer agents” (Eur J Med Chem, 2012).)
